Compound activity (PubChem BioAssay)
Sampled rows, rich in hits. Any-hit rate of the full collection: about 2.9%.
TRPC4 potent – TRPC4 (mouse) allosteric potentiation | HEK293 TRPC4beta/mu-opioid, DAMGO EC20, Fluo-4 Ca2+ flux; hits give high values | Q9QUQ5 | B-score at 10 µM | 310,000 compounds, 0.42% hits;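 active = B-score of calcium response area above 5 SD of library B-scores, with initial fluorescence ratio within 5 SD of library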;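 also: B-score of integrated fluorescence ratio over time as area under calcium response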
Target sequence (Q9QUQ5 whole entry, looked up): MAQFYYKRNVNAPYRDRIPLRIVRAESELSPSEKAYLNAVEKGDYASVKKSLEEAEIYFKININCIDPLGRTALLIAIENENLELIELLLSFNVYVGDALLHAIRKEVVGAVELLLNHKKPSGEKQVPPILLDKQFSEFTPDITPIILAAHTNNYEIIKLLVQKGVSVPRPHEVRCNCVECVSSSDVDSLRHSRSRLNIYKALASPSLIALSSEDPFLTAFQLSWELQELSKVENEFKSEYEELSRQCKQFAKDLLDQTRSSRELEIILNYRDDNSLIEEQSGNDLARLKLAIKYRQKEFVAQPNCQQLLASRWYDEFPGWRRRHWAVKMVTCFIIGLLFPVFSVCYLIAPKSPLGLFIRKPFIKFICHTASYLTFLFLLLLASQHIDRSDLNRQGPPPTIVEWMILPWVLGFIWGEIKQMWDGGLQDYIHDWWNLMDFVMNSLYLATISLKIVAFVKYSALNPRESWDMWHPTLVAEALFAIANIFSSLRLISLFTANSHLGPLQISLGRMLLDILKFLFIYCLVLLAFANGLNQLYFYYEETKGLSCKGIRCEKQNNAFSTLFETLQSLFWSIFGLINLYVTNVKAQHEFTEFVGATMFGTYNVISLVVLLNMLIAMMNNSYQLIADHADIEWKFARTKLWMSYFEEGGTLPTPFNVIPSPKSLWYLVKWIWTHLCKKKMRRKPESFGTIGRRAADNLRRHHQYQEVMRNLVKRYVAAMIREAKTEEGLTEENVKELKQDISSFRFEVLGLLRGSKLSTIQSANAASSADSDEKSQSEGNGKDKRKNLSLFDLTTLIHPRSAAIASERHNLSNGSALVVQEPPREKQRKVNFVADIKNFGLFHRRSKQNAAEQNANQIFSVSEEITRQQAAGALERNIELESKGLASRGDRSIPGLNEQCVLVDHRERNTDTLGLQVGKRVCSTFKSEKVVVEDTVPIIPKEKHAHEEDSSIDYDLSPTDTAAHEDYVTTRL
TRPC4 agonist – TRPC4 (mouse) channel activation | Q9QUQ5 | HEK293 TRPC4beta/mu-opioid, Fluo4 calcium fluorescence; hits give high values | B-score at 10 µM | 310,000 compounds, 0.49% hits | AID 2237;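 active = B-score above 5 SD of library B-scores, and initial fluorescence ratio not above library mean plus 5 SD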;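 also: positive B-score marks a calcium rise read as TRPC4 activation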
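Assay system: HEK293 stable line with TRPC4beta plus mu-opioid receptor; schedule: 45 min room-temperature Fluo4 loading, 110 s read; technique: kinetic Fluo4 calcium fluorescence; evaluation: integrated baseline-normalised fluorescence ratio, converted to per-well B score; controls: buffer (low) and maximal DAMGO (high)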
Kir21 inh – Kir2.1 (mouse) channel inhibition; P35561; HEK293-Kir2.1, FluxOR thallium flux fluorescence; hits give low values; B-score at 10 µM; 310,000 compounds, 0.85% hits;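 active = fluorescence ratio B-score at or below minus 3 SD of library scores, with starting-brightness B-score within 2 SD, cut at about -4.2 in these data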;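 also: channel flux triggered by added potassium and thallium sulfate stimulus; B-score of peak minus minimum fluorescence over baseline after thallium stimulus; more negative B-score means stronger Kir2.1 block with less thallium influx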
TRPC6 inh – mouse TRPC6 channel inhibition | Q61143 | HEK293-TRPC6, membrane potential dye, ACh-evoked depolarization; hits give low values | B-score at 10 µM | 310,000 compounds, 1.1% hits | AID 2553;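 active = B-score under library mean minus 3 SD, initial fluorescence not abnormally high, positive integrated signal ratio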;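 also: B-score derived from integrated fluorescence ratio over the kinetic read; more negative B-score means stronger inhibition of depolarization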
TRPC6 activator – mouse TRPC6 channel activation. B-score at 10 µM. Q61143. 310,000 compounds, 0.13% hits. HEK293-TRPC6 membrane potential dye fluorescence; hits give high values;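 active = B-score of the integrated fluorescence ratio above library mean plus 3 SD, and starting fluorescence ratio within library mean plus 5 SD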;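 also: higher score means more depolarization so channel activation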
TRPC4 block – TRPC4 (mouse) channel inhibition; B-score at 10 µM; AID 2247; Q9QUQ5; 300,000 compounds, 0.39% hits; HEK293 TRPC4beta/mu-opioid, DAMGO-evoked Fluo4 calcium flux; hits give low values;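 active = B-score over 3 SD under the library average, no early fluorescence shift, positive overall ratio signal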
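Material: HEK293 cells with stable TRPC4beta plus mu-opioid receptor expression / Probe or stimulus: DAMGO in two steps, submaximal then maximal / Compound: single concentration per test compound / Technique: kinetic Fluo4 fluorescence imaging of calcium influx / Read-out: per-well B score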
TRPC4 sel inh 2 – second selectivity test of TRPC6 inhibitors: effect on mouse TRPC4 | 920 compounds, 42% hits | shares compounds with TRPC6 inh | inhibition, % at 10 µM | HEK293 TRPC4/MOR, membrane potential dye fluorescence; channel activated by saturating DAMGO dose;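 active = compounds whose fluorescence signal differed from control wells by over 3 SD, either direction, in both duplicate plates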
TRPC4 spec – selectivity of TRPC6 inhibitors: effect on mouse TRPC4 | 920 compounds, 61% hits | shares compounds with TRPC6 inh | HEK293 TRPC4/mu-opioid, membrane potential fluorescence | activity change, negative = inhibition, % at 10 µM;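 active = rise or fall in signal beyond 3 SD of buffer-only wells in both replicate plates, either sign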;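 also: integrated kinetic ratio of fluorescence range over baseline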
HEK293 MPD ctr 2-1 – second check of TRPC6 inhibitor effects in parental HEK293 cells; shares compounds with TRPC6 inh; parental HEK293 membrane potential dye fluorescence; maximal acetylcholine challenge after compound addition; signal change vs control, % at 10 µM; 920 compounds, 31% hits; AID 2779;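 active = membrane potential signal moving either way by over 3 SD of the maximum-effect control, in both duplicate plates, meaning non-specific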
HEK293 MPD ctr-1 – counter-screen for TRPC6 inhibitors: effect in parental HEK293 cells; 920 compounds, 60% hits; AID 2780; parental HEK293 membrane potential dye fluorescence; membrane potential signal change, % at 10 µM; shares compounds with TRPC6 inh;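 active = membrane potential signal shifting up or down by more than 3 SD of buffer-only wells, on both duplicate plates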
HEK293 MPD ctr-2 – checks TRPC6 modulator effects in parental HEK293 cells; shares compounds with TRPC6 inh; membrane potential dye fluorescence; membrane potential signal change, % at 10 µM; 2,400 compounds, 51% hits; AID 488924;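 active = membrane potential signal moves up or down beyond 5 SD from buffer-only wells, on both duplicate plates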
HEK293 MPD ctr 2-2 – parental HEK293 nonspecific activity of TRPC6 modulators, second screen | 2,400 compounds, 14% hits | AID 488926 | shares compounds with TRPC6 inh | inhibition, % at 10 µM | membrane potential dye fluorescence; after compound, maximal acetylcholine stimulation;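 active = membrane potential signal drops by more than 5 SD from the mean control signal, in both duplicate plates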;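 also: plate controls were acetylcholine ECmax control wells for no effect and buffer only wells for full effect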
TRPC4/MOR mod – mouse TRPC4 off-target activity of TRPC6 modulators | percent change from control (negative = decrease, positive = increase), % at 10 µM | HEK293 TRPC4/mu-opioid, membrane potential fluorescence | shares compounds with TRPC6 inh | 2,400 compounds, 69% hits | AID 488927;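 active = membrane potential signal moved up or down beyond 5 SD of buffer control wells, in both duplicate plates, actives on both sides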;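 also: plate controls were assay buffer wells for no effect and DAMGO maximal-effect wells for full effect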
TRPC4/MOR inh 2 – second selectivity test of TRPC6 modulators against mouse TRPC4; shares compounds with TRPC6 inh; HEK293 TRPC4/mu-opioid, membrane potential dye fluorescence; stimulated with maximal-effect DAMGO; inhibition, % at 10 µM; 2,400 compounds, 55% hits; AID 488928;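 active = drop in membrane potential signal beyond 5 SD of the control wells in both duplicate plates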;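 also: TRPC4 counter screen for TRPC6 hits run under conditions tuned for TRPC6 not TRPC4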
TRPC6 inh conf – confirmation of mouse TRPC6 inhibitors; shares compounds with TRPC6 inh; HEK293-TRPC6, membrane potential dye, ACh-evoked depolarization; inhibition, % at 10 µM; 3,300 compounds, 43% hits; AID 488960;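 active = fluorescence ratio falls more than 5 SD below the full-stimulation control mean, in both duplicate runs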;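 also: integrated fluorescence ratio of peak minus minimum over baseline after agonist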
TRPC6 act confirm – mouse TRPC6 activator confirmation; shares compounds with TRPC6 inh; HEK293-TRPC6 membrane potential dye fluorescence, FDSS; activation, % at 10 µM; 2,800 compounds, 11% hits; AID 488961;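 active = ratio signal rise beyond 5 SD above unstimulated control wells' mean, seen in both duplicate runs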;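 also: plate controls were buffer EC0 wells for no effect and acetylcholine ECmax response for full effect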
The depositor's hits bear a star; i = inactive; nt = no result given.

SMILES	TRPC4 potent	TRPC4 agonist	Kir21 inh	TRPC6 inh	TRPC6 activator	TRPC4 block	TRPC4 sel inh 2	TRPC4 spec	HEK293 MPD ctr 2-1	HEK293 MPD ctr-1	HEK293 MPD ctr-2	HEK293 MPD ctr 2-2	TRPC4/MOR mod	TRPC4/MOR inh 2	TRPC6 inh conf	TRPC6 act confirm
Nc1c2c(nc3sc4c(c13)CCCC4)CCCCCC2	i	i	1.4	i	i	i	nt	nt	nt	nt	nt	nt	nt	nt	nt	nt
COCCCN1C(=O)c2[nH]nc(-c3cc(C)cc(C)c3O)c2C1c1ccc(O)c(OC)c1 (centres undefined)	i	i	-0.29	i	i	i	nt	nt	nt	nt	nt	nt	nt	nt	nt	nt
CCN(CC)c1nc(NN)nc(Nc2ccc(C)c(Cl)c2)n1	i	i	-0.68	i	i	i	nt	nt	nt	nt	nt	nt	nt	nt	nt	nt
Cc1ccnc(SCCn2c(N3CCN(Cc4ccccc4)CC3)nc3c2c(=O)[nH]c(=O)n3C)n1	i	i	-0.52	-10*	i	i	nt	nt	nt	nt	-340%*	71%*	-61%*	57%*	59%*	i
CCNC(=S)N/N=C(\C)c1ccc(N2CCOCC2)cc1	i	i	0.1	i	i	i	nt	nt	nt	nt	nt	nt	nt	nt	nt	nt
CCOC(=O)c1ccc(NC(=S)N2CCCC(C)C2)cc1 (centres undefined)	i	i	0.99	-5*	i	i	nt	nt	nt	nt	i	i	i	i	i	i
COc1ccccc1Nc1nc(NCCCN(C)C)nc(N)c1[N+](=O)[O-]	i	i	-3.9	-6.4*	i	i	nt	nt	nt	nt	i	i	i	49%*	42%*	i
CCN(CC)c1ccc(C=C2C(=O)OC(C)(C(C)(C)C)OC2=O)cc1 (centres undefined)	i	i	-1.9	i	46*	i	nt	nt	nt	nt	i	i	102%*	i	i	i
COc1ccc(CCNCC(O)COc2ccc(Cl)cc2)cc1OC (centres undefined)	i	i	0.51	i	i	i	nt	nt	nt	nt	nt	nt	nt	nt	nt	nt
C=CCNC(=O)c1ccc([N+](=O)[O-])c(Cl)c1	i	i	1.8	i	i	i	nt	nt	nt	nt	nt	nt	nt	nt	nt	nt
CCOC(CNC(=O)CN1C(=O)COc2ccc(S(=O)(=O)N3CCOCC3)cc21)OCC	i	i	0.51	-5.2*	i	i	nt	nt	nt	nt	i	i	i	i	i	i
Cc1ccc(C)n1-c1ccc(C(=O)NC2CCN(Cc3ccccc3)CC2)cc1	i	i	-3.3	-5.1*	i	i	nt	nt	nt	nt	i	i	i	36%*	i	i
